# From ChEMBL document CHEMBL4330179, “De Novo Discovery of Nonstandard Macrocyclic Peptides as Noncompetitive Inhibitors of the Zika Virus NS2B-NS3 Protease” (ACS Med Chem Lett, 2019)
# Active and inactive are the calls of the source. Positions of bridges follow the written chain, without caps; N, C: chain ends. Non-standard residues stand in square brackets, D forms with d. Residues, ends and D or L forms follow the SMILES beside them. NMeY = CN[C@@H](Cc1ccc(O)cc1)C(=O)O; NMeF = CN[C@@H](Cc1ccccc1)C(=O)O; NMeS = CN[C@@H](CO)C(=O)O; Sar = CNCC(=O)O
# Experiments:
# Nonstructural protein 3 [1] = biological target: T1, Nonstructural protein 3 (Zika virus, UniProt A0A024AXB9); assay: Binding affinity to C-terminal His6-tagged linked Zika virus NS2B-NS3 protease domain by SPR analysis
# T1 sequence (A0A024AXB9 whole entry, the tested form may be a part): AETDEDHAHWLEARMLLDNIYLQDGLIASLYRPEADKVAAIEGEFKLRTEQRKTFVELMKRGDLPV
# In short: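 Dissociation constants measured by surface plasmon resonance, with the linked Zika NS2B-NS3 protease (gZiPro) immobilized on the chip.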
# Genome polyprotein [2] = biological target: Genome polyprotein (West Nile virus, UniProt P06935); assay: Inhibition of C-terminal His6-tagged linked West Nile virus NS2B-NS3 protease domain expressed in Escherichia coli Bl21(DE3) preincubated for 15 mins followed by AbzGly-Leu-Lys-Arg-Gly-Gly-3-(NO2)Tyr substrate addition and measured for 15 mins by fluorescence method
# Genome polyprotein (West Nile virus, UniProt P06935), sequence (P06935 1371-1501 limits assumed): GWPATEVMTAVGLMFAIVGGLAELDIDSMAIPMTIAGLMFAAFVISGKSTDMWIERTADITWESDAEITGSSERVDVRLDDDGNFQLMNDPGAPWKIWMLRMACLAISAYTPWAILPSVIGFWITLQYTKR
# Genome polyprotein (West Nile virus, UniProt P06935), sequence (P06935 1502-2120 limits assumed): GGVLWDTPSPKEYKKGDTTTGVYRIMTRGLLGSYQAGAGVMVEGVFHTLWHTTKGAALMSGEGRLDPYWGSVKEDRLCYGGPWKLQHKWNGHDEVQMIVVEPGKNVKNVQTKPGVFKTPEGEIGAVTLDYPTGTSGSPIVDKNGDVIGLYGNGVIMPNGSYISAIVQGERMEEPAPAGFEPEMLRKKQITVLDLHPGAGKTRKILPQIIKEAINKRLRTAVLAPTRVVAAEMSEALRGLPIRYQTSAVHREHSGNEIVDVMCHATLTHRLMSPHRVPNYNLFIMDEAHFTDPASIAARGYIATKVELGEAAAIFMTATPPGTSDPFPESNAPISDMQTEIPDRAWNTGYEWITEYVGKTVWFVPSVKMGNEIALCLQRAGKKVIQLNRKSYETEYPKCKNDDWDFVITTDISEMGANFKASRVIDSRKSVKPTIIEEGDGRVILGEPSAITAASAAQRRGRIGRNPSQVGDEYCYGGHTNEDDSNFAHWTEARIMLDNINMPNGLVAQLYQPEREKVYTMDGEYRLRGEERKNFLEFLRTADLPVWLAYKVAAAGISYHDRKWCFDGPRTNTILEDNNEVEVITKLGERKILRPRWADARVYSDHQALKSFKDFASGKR
# In short: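 West Nile virus NS2B-NS3 protease at 150 nM with internally quenched substrate Abz-Gly-Leu-Lys-Arg-Gly-Gly-3-(NO2)Tyr. IC50 is calculated for 50 μM substrate.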
# Nonstructural protein 3 [3] = biological target: T1, Nonstructural protein 3; assay: Inhibition of C-terminal His6-tagged unlinked Zika virus NS2B-NS3 protease domain expressed in Escherichia coli Bl21(DE3) using Bz-Nle-Lys-Lys-Arg-AMC as substrate after 30 mins by fluorophotometric method
# In short: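 Unlinked Zika NS2B-NS3 protease at 0.5 nM with Bz-Nle-Lys-Lys-Arg-AMC substrate.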
# Genome polyprotein [4] = biological target: Genome polyprotein (dengue virus type 2, UniProt P29990); assay: Inhibition of C-terminal His6-tagged linked Dengue virus serotype 2 NS2B-NS3 protease domain expressed in Escherichia coli Bl21(DE3) preincubated for 15 mins followed by Abz-Nle-Lys-Arg-Arg-Ser-3-(NO2)Tyr substrate addition and measured for 15 mins by fluorescence method
# Genome polyprotein (dengue virus type 2, UniProt P29990), sequence (P29990 1346-1475 limits assumed): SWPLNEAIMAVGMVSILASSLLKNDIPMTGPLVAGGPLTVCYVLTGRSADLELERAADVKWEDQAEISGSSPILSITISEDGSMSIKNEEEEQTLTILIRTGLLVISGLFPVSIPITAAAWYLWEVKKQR
# Genome polyprotein (dengue virus type 2, UniProt P29990), sequence (P29990 1476-2093 limits assumed): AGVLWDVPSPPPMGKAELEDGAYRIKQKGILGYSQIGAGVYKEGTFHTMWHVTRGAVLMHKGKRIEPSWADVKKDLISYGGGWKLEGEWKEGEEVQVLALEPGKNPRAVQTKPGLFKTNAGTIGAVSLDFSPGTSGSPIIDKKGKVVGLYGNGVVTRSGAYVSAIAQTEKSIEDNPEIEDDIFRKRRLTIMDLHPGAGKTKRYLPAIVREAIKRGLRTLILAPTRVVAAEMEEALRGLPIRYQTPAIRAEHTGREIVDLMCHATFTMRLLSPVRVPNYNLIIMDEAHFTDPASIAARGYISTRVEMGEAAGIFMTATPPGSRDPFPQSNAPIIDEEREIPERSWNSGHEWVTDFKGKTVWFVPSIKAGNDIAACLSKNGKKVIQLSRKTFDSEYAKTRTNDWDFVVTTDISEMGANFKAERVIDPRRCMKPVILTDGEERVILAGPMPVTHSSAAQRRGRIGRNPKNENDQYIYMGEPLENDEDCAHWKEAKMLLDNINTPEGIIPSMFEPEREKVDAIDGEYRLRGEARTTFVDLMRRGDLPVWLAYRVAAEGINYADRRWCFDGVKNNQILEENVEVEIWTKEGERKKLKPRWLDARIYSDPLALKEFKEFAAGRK
# In short: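 DENV-2 NS2B-NS3 protease used at 100 nM against the FRET substrate Abz-Nle-Lys-Arg-Arg-Ser-3-(NO2)Tyr. IC50 values were calculated for a substrate concentration of 50 μM.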
# [5] = biological target: T2, Nonstructural protein 3 (Zika virus) (UniProt A0A024AXB9); assay: Competitive inhibition of C-terminal His6-tagged linked Zika virus NS2B-NS3 protease domain expressed in Escherichia coli Bl21(DE3) using Bz-Nle-Lys-Lys-Arg-AMC as substrate after 30 mins by Cornish-Bowden plot analysis
# T2 sequence (A0A024AXB9 as listed by the source): as the sequence (A0A024AXB9 whole entry, the tested form may be a part) above
# Nonstructural protein 3 [6] = biological target: T1, Nonstructural protein 3; assay: Inhibition of C-terminal His6-tagged linked Zika virus NS2B-NS3 protease domain expressed in Escherichia coli Bl21(DE3) using Bz-Nle-Lys-Lys-Arg-AMC as substrate after 30 mins by fluorophotometric method
# In short: (§1)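 Fluorogenic substrate Bz-Nle-Lys-Lys-Arg-AMC against linked gZiPro, run at four substrate concentrations across a range of inhibitor concentrations. Ki comes from nonlinear least-squares fits to a noncompetitive inhibition model, and the mode is checked on Cornish–Bowden plots.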
# Nonstructural protein 3 [7] = biological target: T1, Nonstructural protein 3; assay: Non-competitive inhibition of C-terminal His6-tagged linked Zika virus NS2B-NS3 protease domain expressed in Escherichia coli Bl21(DE3) using Bz-Nle-Lys-Lys-Arg-AMC as substrate after 30 mins by Cornish-Bowden plot analysis; in short: as §1
# [8] = Selectivity index, ratio of IC50 for C-terminal His6-tagged linked Dengue virus serotype 2 NS2B-NS3 protease domain expressed in Escherichia coli Bl21(DE3) to Ki for non-competitive inhibition of C-terminal His6-tagged linked Zika virus NS2B-NS3 protease domain expressed in Escherichia coli Bl21(DE3)
# [9] = Selectivity index, ratio of IC50 for C-terminal His6-tagged linked West Nile virus NS2B-NS3 protease domain expressed in Escherichia coli Bl21(DE3) to Ki for non-competitive inhibition of C-terminal His6-tagged linked Zika virus NS2B-NS3 protease domain expressed in Escherichia coli Bl21(DE3)
# Trypsin (Homo sapiens) = Trypsin (Homo sapiens) (UniProt P07477+P07478+P35030); assay: Inhibition of trypsin (unknown origin) at 25 uM using Boc-Val-Pro-Arg-AMC as substrate preincubated for 15 mins followed by substrate addition and measured for 10 mins by fluorescence assay; format: protein assay
# In short: (§2)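 Serine protease counter-screens (thrombin, trypsin), tested up to a highest concentration of 25 or 50 μM.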
# [10] = biological target: Prothrombin (Homo sapiens) (UniProt P00734); assay: Inhibition of thrombin (unknown origin) at 25 uM using Boc-Val-Pro-Arg-AMC as substrate preincubated for 15 mins followed by substrate addition and measured for 10 mins by fluorescence assay; in short: as §2
# Huh-7 = assay: Cytotoxicity against human HuH7 cells assessed as reduction in cell viability up to 12.5 uM after 24 to 48 hrs by CellTiter-Blue assay; format: cell-based
# In short: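 Huh-7 cells exposed to compounds for 24 h and 48 h. Metabolic activity is read as % reduction relative to nontreated cells, with 80% viability used as the cutoff.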
# [11] = biological target: T2, Nonstructural protein 3 (Zika virus); assay: Inhibition of C-terminal His6-tagged unlinked Zika virus NS2B-NS3 protease domain expressed in Escherichia coli Bl21(DE3) at 200 to 400 nM using Bz-Nle-Lys-Lys-Arg-AMC as substrate after 30 mins in presence of cn-716 by fluorophotometric method
Compound,Kd (Nonstructural protein 3 [1]) [nM],IC50 (Genome polyprotein [2]) [nM],IC50 (Nonstructural protein 3 [3]) [nM],IC50 (Genome polyprotein [4]) [nM],inhibition [5],IC50 (Nonstructural protein 3 [6]) [nM],Ki (Nonstructural protein 3 [7]) [nM],Selectivity Index [8],Selectivity Index [9],inhibition (Trypsin (Homo sapiens)),inhibition [10],Activity (Huh-7),inhibition [11]
CC[C@H](C)[C@@H]1NC(=O)[C@H](C)NC(=O)[C@@H](Cc2ccc(O)cc2)NC(=O)CSC[C@@H](C(N)=O)NC(=O)[C@H](CC(N)=O)NC(=O)[C@H](CC(C)C)N(C)C(=O)[C@H](Cc2ccc(O)cc2)NC(=O)[C@H](CCCCN)NC(=O)[C@H](CC(N)=O)NC(=O)[C@H](Cc2ccc(O)cc2)NC(=O)[C@H](Cc2ccc(OC)cc2)N(C)C(=O)[C@H]([C@@H](C)CC)NC1=O,168,> 20000,3200,> 20000,inactive,7100,3500,–,–,–,–,–,–
CC(C)C[C@@H]1NC(=O)[C@H]([C@@H](C)O)NC(=O)[C@H](Cc2ccc(O)cc2)NC(=O)CSC[C@@H](C(N)=O)NC(=O)[C@H](Cc2ccccc2)NC(=O)[C@H](Cc2ccccc2)NC(=O)[C@H]([C@@H](C)O)NC(=O)CN(C)C(=O)[C@H](CC(N)=O)NC(=O)[C@H](Cc2cnc[nH]2)NC(=O)[C@H](Cc2ccccc2)NC(=O)[C@@H]2CCCN2C1=O ({CH2CO}-YTLPFHN[Sar]TFFC-NH2; thioether N-12),5,> 20000,≥ 50000,> 20000,inactive,–,> 100000,–,–,–,–,–,–
COc1ccc(C[C@H]2C(=O)N[C@@H](Cc3ccccc3)C(=O)N[C@H](C(N)=O)CSCC(=O)N[C@@H](Cc3ccc(O)cc3)C(=O)N[C@@H]([C@@H](C)O)C(=O)N[C@@H](CC(N)=O)C(=O)N[C@@H](Cc3ccccc3)C(=O)N[C@@H](Cc3ccc(O)cc3)C(=O)N[C@@H](CC(C)C)C(=O)N[C@@H](Cc3ccc(O)cc3)C(=O)N3CCC[C@H]3C(=O)N[C@@H](Cc3ccc(O)cc3)C(=O)N2C)cc1 ({CH2CO}-YTNFYLYPY[NMeY](Me)FC-NH2; thioether N-12),8,> 20000,2200,> 20000,inactive,3300,2000,> 10,> 10,–,–,–,–
CC[C@H](C)[C@@H]1NC(=O)[C@H](CC(N)=O)NC(=O)[C@H](C(C)C)NC(=O)[C@H](CC(C)C)NC(=O)[C@H]([C@@H](C)O)NC(=O)[C@H](CC(N)=O)NC(=O)[C@H](Cc2ccc(OC)cc2)N(C)C(=O)[C@H]([C@@H](C)CC)NC(=O)[C@H](CCCCN)NC(=O)[C@H](Cc2c[nH]c3ccccc23)NC(=O)[C@H](Cc2ccc(O)cc2)NC(=O)CSC[C@@H](C(N)=O)NC1=O ({CH2CO}-YWKI[NMeY](Me)NTLVNIC-NH2; thioether N-12),20,> 10000,1500,> 10000,inactive,1320,800,4,9,inactive,inactive,Non-Toxic,–
COc1ccc(C[C@H]2C(=O)N[C@@H](CCCCN)C(=O)N(C)[C@@H](Cc3ccccc3)C(=O)N[C@@H](CCCCN)C(=O)N(C)[C@@H](CO)C(=O)N(C)[C@@H](Cc3ccc(OC)cc3)C(=O)N[C@@H](CCCCN)C(=O)N(C)[C@@H](Cc3ccc(OC)cc3)C(=O)N(C)[C@@H](Cc3ccc(OC)cc3)C(=O)N[C@@H](CCCCN)C(=O)N[C@H](C(N)=O)CSCC(=O)N[C@@H](Cc3ccc(O)cc3)C(=O)N2C)cc1 ({CH2CO}-Y[NMeY](Me)K[NMeF]K[NMeS][NMeY](Me)K[NMeY](Me)[NMeY](Me)KC-NH2; thioether N-12),9,3900,250,1700,inactive,620,440,> 10,> 10,inactive,inactive,Non-Toxic,Active
CC[C@H](C)[C@@H]1NC(=O)CN(C)C(=O)[C@H](Cc2ccc(O)cc2)NC(=O)CSC[C@@H](C(N)=O)NC(=O)[C@@H]2CCCN2C(=O)[C@H]([C@@H](C)CC)NC(=O)[C@H](Cc2ccc(OC)cc2)N(C)C(=O)[C@H](Cc2ccc(OC)cc2)N(C)C(=O)[C@H](CC(N)=O)NC(=O)[C@H](Cc2ccc(O)cc2)NC(=O)[C@H](CCCCN)NC(=O)[C@H](C)NC1=O ({CH2CO}-Y[Sar]IAKYN[NMeY](Me)[NMeY](Me)IPC-NH2; thioether N-12),9,≥ 20000,4600,≥ 20000,inactive,16500,20400,–,–,–,–,–,–
